# Assay outcomes (PubChem)
# Most compounds without a hit are left out; they make up all but 1.5% or so of the library.
# PGC1a acetyl inh: modulators of PGC1a acetylation; actives 0.17% (n = 350,000); U2OS PGC1a acetylation, AlphaScreen anti-acetyl-lysine; with virally co-expressed GCN5 acetyltransferase; AID 651687; inhibition, % at 15.6 µM;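 active means every replicate shows inhibition of at least 40%; inconclusive means mean inhibition at least 40% but some replicate below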
# Wnt bcat act: Wnt/beta-catenin pathway activation; Wnt/beta-catenin reporter cell assay, activator, plate reader; activation, % at 9.35 µM; actives 1.2% (n = 300,000); in the data active means activation above about 30%, passing the limit was not always enough; inconclusive means no clear call, values can overlap the other calls
# Cneo AK release: Cryptococcus neoformans lysis via adenylate kinase release; C. neoformans lysis, adenylate kinase release luminescence, 4 h; normalised: neutral wells 0, clomiphene wells 100; lysis activity, % at 15 µM; actives 0.2% (n = 360,000);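 active means mean lysis activity across replicates of at least 80%, whatever share of replicates individually reach that level; inactive means mean lysis activity below 80%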
#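 Assay system: log-phase C. neoformans yeast / Quantity: yeast cell density of 5 × 10^6 cells/mL / Medium: fresh YPD growth medium / Compound: single dose / Timing: static 4 h at 37 °C with compound, 1 h detection / Measured by: adenylate kinase release luminescence / Read-out: lysis from increased AK signal / Benchmarks: Clomiphene as positive lysis control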
# MITF act: increases MITF-driven TRPM1 promoter luciferase signal. actives 0.75% (n = 300,000). SK-MEL-5 TRPM1-promoter luciferase, 24 h; % of positive control, neutral wells = 0. activation, % at 12.5 µM;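 active means mean activation of at least 80% with every replicate also reaching 80%; inconclusive means mean reaches 80% but some replicate falls short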
# Numbers stand for hits; . = inactive; ? = inconclusive; / = not tested or not shown; ! = not active in a repeat.
SMILES,PGC1a acetyl inh,Wnt bcat act,Cneo AK release,MITF act
CO[C@H]1CN(C)C(=O)c2cc(NC(=O)c3cc(C)on3)ccc2OC[C@@H](C)N(CC2CC2)C[C@@H]1C,.,/,.,/
C[C@@H]1CN([C@@H](C)CO)C(=O)Cc2cc(NC(=O)CCN3CCOCC3)ccc2O[C@@H]1CN(C)C(=O)Nc1ccc(C(F)(F)F)cc1,.,/,.,/
c1ccc(-n2ncc3c(NCc4cccs4)ncnc32)cc1,.,70.7,/,/
COc1ccc(/C=C/C(=O)c2ccccc2)cc1Cn1nnc2ccccc21,/,43,/,.
C/C(=C\C(=O)Nc1cc(C)on1)c1ccccc1,/,/,.,81.9
O=C(C[C@@H]1CC[C@@H]2NC[C@@H](O)COC[C@H]2O1)NCCN1CCCC1,.,/,.,/
O=C(c1cc2c(ccc3ccccc32)o1)N1CCCCC1,.,38.1,.,.
Cc1cc(C)c2nc(N3CCC(C(=O)N4CCN(c5ncccn5)CC4)CC3)sc2c1,/,/,.,.
C[C@@H]1CN([C@@H](C)CO)C(=O)CCCn2nncc2CO[C@H]1CN(C)Cc1cccc(C(F)(F)F)c1,.,.,120!,/
C[C@H](CO)N1C[C@H](C)[C@H](CN(C)Cc2ccc(-c3ccccc3)cc2)Oc2ccc(NC(=O)C3CC3)cc2CC1=O,.,/,.,/
Cc1ccc(Nc2ncc3c(n2)CC(C)CC3=O)c(C)c1 (configuration not stated),.,52,.,/
COc1ccc2c3c(n(C)c2c1)[C@H](CO)N(C(=O)CC1CC1)CC31CN(Cc2ccccc2)C1,.,/,/,/
O=C(Nc1ccc2c(c1)oc1ccccc12)c1cccnc1,.,/,.,106
O=C(/C=C/c1ccccc1Cl)Nc1ccccc1,.,45,.,/
CC(C)OC(=O)c1cccc(NC(=O)c2ccccc2)c1,/,?,/,83
COc1ccc(-c2nn(-c3ccccc3)cc2CO)cc1,.,.,.,.
O=C(CSc1ccccc1)Nc1nccs1,/,.,/,.
CCC(=O)Nc1ccc(NC(=O)c2ccco2)c(OC)c1,.,41,.,.
O=C(/C=C/c1ccccc1Cl)Nc1cccc(O)c1,/,54,/,.
O=C(/C=N/NC(=O)c1ccc(Cl)cc1Cl)c1ccccc1,.,49.1,.,.
c1ccc(-c2cn3ccccc3n2)cc1,.,.,.,.
Cc1ccc(NC(=O)Nc2ccc3c(c2)N(C)C(=O)CS3)nc1,.,.,.,?
CS(=O)(=O)Nc1ccc2c(c1)[C@@H]1C[C@@H](CC(=O)NCCN3CCCCC3)O[C@H](CO)[C@@H]1O2,.,/,.,/
O=C1CCCc2ccccc2N1Cc1ccc(Cl)cc1Cl,56.0,/,/,.
COc1ccc(C2Nc3ccccc3C(=O)N2c2ccc(C)cc2)cc1Cn1nc(C)c([N+](=O)[O-])c1C (configuration not stated),.,.,.,90
SMILES,PGC1a acetyl inh,Wnt bcat act,Cneo AK release,MITF act
COc1ccccc1-c1nc(-c2ccncc2)no1,.,61.1,.,/
CC(=O)CSc1ncnc2c1cnn2-c1ccccc1,.,41.6,.,.
COc1cccc(-c2ccc3c(c2)[C@@H]2[C@@H](CCN2C(=O)c2cccc(F)c2)[C@H](CO)N3)c1,.,/,.,/
O=C(Nc1ccc(F)cc1)c1cc(-c2ccccc2)no1,/,35,/,.
O=C(c1ccco1)N1CCN(c2nc3ccsc3c(=O)s2)CC1,.,.,.,.
CC(=O)Nc1cccc(NC(=O)c2cc3ccccc3o2)c1,/,51,/,?
O=C(NC1CCCC1)c1cc(-c2ccc(Cl)c(Cl)c2)on1,.,.,.,106.7
Oc1ccc(Nc2nc(-c3ccc(O)cc3)cs2)cc1,.,/,/,.
O=C(COCc1cc(-c2cccs2)on1)NC1CCCCC1,.,.,.,.
CC(C)c1nnc(NC(=O)c2cc3ccccc3o2)s1,/,.,.,108
CCOC(=O)c1c(NC(=O)c2cc(C)oc2C)sc(C(=O)Nc2ccc(Cl)cc2)c1C,.,42,.,.
CCOc1ccccc1CNC(=O)c1cn(C)c(=O)c2c1c1ccccc1n2C,.,47,/,.
Cc1ccc(NC(=O)c2cc3ccccc3o2)cc1Cl,.,.,.,104
C/C=C/c1ccc([C@@H]2[C@@H](C#N)N(S(=O)(=O)c3cccc(F)c3)[C@@H]2CO)cc1,.,/,108.5,/
C[C@@H]1CN([C@H](C)CO)C(=O)Cc2cc(NC(=O)Nc3ccc(F)cc3)ccc2O[C@H]1CN(C)C,.,/,.,/
Fc1ccc(Nc2nc(-c3ccncc3)cs2)cc1,.,.,/,84
O=C(Nc1ccccc1Cl)C(=O)c1cn(CC(=O)N2CCOCC2)c2ccccc12,.,39,.,83
Cc1cccc(-c2nc(CN3CCN(Cc4cccc(F)c4)CC3)c(C)o2)c1,.,49,.,.
Cn1cccc1-c1cc(C(=O)N/N=C/c2ccc(F)cc2)[nH]n1,.,.,.,.
O=C(CN1C(=O)NC2(CCCCCC2)C1=O)c1ccc2c(c1)OCCO2,.,66.7,.,/
CN(C)C(=O)c1cccc(-c2ccc(C3[C@@H]4CN(S(=O)(=O)c5ccccc5)C[C@H]3N4)cc2)c1 (some centres not stated),.,/,/,/
COc1ccc(Nc2cc(C)c3c(O)cccc3n2)cc1,.,.,.,130
Cc1ccc(S(=O)(=O)N2C[C@@H](O)COC[C@H]3O[C@H](CC(=O)NCc4ccc5c(c4)OCO5)CC[C@@H]32)cc1,.,/,104,/
COc1ccccc1Cc1nc(-c2cccnc2)no1,.,38.4,.,/
CCCC(=O)Nc1ccc2c(c1)C(=O)N(C)[C@@H]1CC[C@H](CC(=O)Nc3ccccc3)O[C@H]1CO2,.,/,.,/
SMILES,PGC1a acetyl inh,Wnt bcat act,Cneo AK release,MITF act
C[C@@H]1CN([C@@H](C)CO)C(=O)c2cc(C3=CCCC3)cnc2O[C@H]1CN(C)Cc1ccccc1,.,/,.,/
O=C(c1cnn(-c2cccc(F)c2)c1)c1ccccc1O,/,37.3,/,.
Cc1ccc(C(=O)n2nnc3ccccc32)cc1[N+](=O)[O-],.,/,91.4,.
CC=Cc1ccc2n(c1=O)C[C@@H]1[C@@H](CO)[C@H](C(=O)NCC)N(C(=O)CC3CC3)[C@H]21 (mixture of isomers),/,/,.,/
Cc1noc(C)c1S(=O)(=O)Nc1cccc2c1O[C@@H](CN(C)Cc1ccc(C(=O)O)cc1)[C@@H](C)CN([C@H](C)CO)C2=O,.,/,.,/
CNc1ncc(C(=O)c2ccc(Cl)cc2)s1,.,/,.,/
Cc1ccc(Nc2nc(CSc3n[nH]c(N)n3)cs2)cc1,.,43,.,93
CCCN1C[C@@H](C)[C@@H](OC)CN(C)C(=O)c2cc(NC(=O)Nc3c(C)noc3C)ccc2OC[C@@H]1C,.,/,.,/
c1cc(-c2cccs2)nc(-c2cccs2)c1,/,.,/,.
CO[C@@H]1CN(C)C(=O)c2cc(NS(C)(=O)=O)ccc2OC[C@@H](C)N(Cc2cccnc2)C[C@H]1C,.,/,/,/
O=C(NC1CCCCC1)c1cc(-c2ccc(F)cc2)on1,/,.,.,/
CCCc1cn(CC[C@@H]2CC[C@@H](NC(=O)CCN3CCCCC3)[C@@H](CO)O2)nn1,.,/,.,/
O=C(c1ccco1)N1CCN(c2ncccn2)CC1,/,.,.,/
CCC(=O)N1CC2(C1)CN(Cc1ccccc1Cl)[C@H](CO)c1[nH]c3cc(OC)ccc3c12,.,/,/,/
CC(C)NC(=O)Nc1ccc2c(c1)C(=O)N([C@@H](C)CO)C[C@@H](C)[C@@H](CN(C)C)OCCCC[C@@H](C)O2,.,/,.,/
Cc1cc(C)nc(SCc2csc(-c3ccccc3)n2)n1,/,/,/,113.2
